FGF22 binding: binders of human FGF22 protein, primary screen, FGF22 synaptogenesis inhibitor project, biophysical, thermal shift, single point; recombinant FGF22 thermal shift, SYPRO orange fluorescence; percent of sucrose octasulfate shift, DMSO zero; activity (Tm shift, normalised), % at 9.99 µM; 340,000 compounds, 1.5% hits;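 active = mean Tm shift, scaled 0 neutral to 100 positive control, at about 1.3% or above, every replicate too, limit read from the data; inconclusive = no clear call, values can overlap the other calls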
Target sequence (Q9HCT0 whole entry, looked up): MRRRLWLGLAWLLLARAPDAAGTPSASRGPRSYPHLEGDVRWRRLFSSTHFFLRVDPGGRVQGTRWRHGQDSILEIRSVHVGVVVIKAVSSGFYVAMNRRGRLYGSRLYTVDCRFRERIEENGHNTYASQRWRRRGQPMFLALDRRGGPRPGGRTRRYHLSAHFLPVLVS
dFosB act-1: activators of delta FosB homodimer, primary screen, biochemical, fluorescence polarization, TAMRA-CDK5 oligo, single point | activation, % at 25 µM | purified delta FosB; percent of positive-control signal above neutral wells | Protein FosB (Mus musculus), P13346 | 340,000 compounds, 0.99% hits;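 active = mean activation above about 17%, with every replicate also reaching it, limit read from the data, passing the limit was not always enough; inconclusive = only one of the two conditions met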
Target sequence (P13346 whole entry, looked up): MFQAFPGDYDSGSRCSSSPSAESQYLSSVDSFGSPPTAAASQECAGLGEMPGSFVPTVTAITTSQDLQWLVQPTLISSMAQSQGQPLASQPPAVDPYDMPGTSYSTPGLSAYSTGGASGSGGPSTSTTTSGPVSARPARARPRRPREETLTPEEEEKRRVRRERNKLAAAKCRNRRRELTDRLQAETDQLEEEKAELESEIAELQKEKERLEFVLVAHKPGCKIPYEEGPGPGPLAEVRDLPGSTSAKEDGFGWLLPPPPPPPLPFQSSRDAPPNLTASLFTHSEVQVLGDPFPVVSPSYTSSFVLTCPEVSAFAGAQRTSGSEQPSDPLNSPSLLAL
S100A4 inh HTS: inhibitors of S100A4-myosin IIA peptide binding, primary screen, biochemical, fluorescence polarization, TAMRA-MyoIIA peptide; AID 652163, 2013; Protein S100-A4 (Homo sapiens), P26447; 360,000 compounds, 0.14% hits; inhibition, % at 10.7 µM;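 active = mean inhibition of at least 70% across replicates, with every replicate also reaching that level; inconclusive = mean inhibition reaches 70% but some replicates fall short; inactive = mean inhibition below 70%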
Target sequence (P26447 whole entry, looked up): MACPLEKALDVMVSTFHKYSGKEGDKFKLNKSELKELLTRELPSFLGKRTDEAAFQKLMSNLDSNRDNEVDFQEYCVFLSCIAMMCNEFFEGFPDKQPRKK
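incubation = readout 5 min after mixing, signal stable up to 60 min | system = S100A4 monomer protein | buffer or medium = HEPES pH 7.2 with CaCl2, KCl, NaCl, DTT, Triton | benchmarks = neutral control DMSO, positive control TFP | also added = fluorescent myosin IIA peptide, 5 nM | compound dosing = one concentration per compound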
CFTR F508del cor: F508del CFTR correction, initial screen, CFBE line, single point. CFBE cells, YFP halide quenching; stimulated with forskolin plus potentiator P3; % fluorescence drop versus neutral controls. activity (quench increase), % at 7.58 µM. 350,000 compounds, 0.36% hits. AID 720511, 2013;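 active = mean added fluorescence quench of at least 8% versus neutral control, with both replicates also reaching 8%; inconclusive = only one of the mean or replicate conditions met; inactive = mean below 8% and not both replicates reaching 8%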;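 also: cells transiently co-express mutant CFTR-F508del with the halide-sensitive YFP; corrector assay measuring rescue of mutant channel to the surface after 24 h compound exposure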
dFosB act-2: activators of mouse delta FosB DNA binding, confirmation, biochemical, fluorescence polarization, TAMRA-CDK5 oligo, cherry-picked samples | purified delta FosB; normalised: neutral wells 0, positive control 100 | AID 588690, 2011 | shares compounds with dFosB act-1 | 2,400 tested, under 10 active | activation, % at 24.9 µM;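 active = highest replicate activation at or above 34% and every replicate reaching that threshold; inconclusive = meets only one of the two criteria; inactive = meets neither criterion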;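 also: higher polarization means more probe DNA bound by delta FosB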
Numbers stand for hits; – = inactive; ? = inconclusive; · = not tested or not shown. Rows were chosen to be rich in hits. Some 2.2% of all compounds tested hit in one or more screens of this group.

SMILES	FGF22 binding	dFosB act-1	S100A4 inh HTS	CFTR F508del cor	dFosB act-2
C[C@H]1CCCCO[C@@H](CN(C)C(=O)Nc2cccc3ccccc23)[C@@H](C)CN([C@@H](C)CO)C(=O)c2cc(NC(=O)Cc3ccccc3)ccc2O1	–	·	–	–	·
C[C@@H]1CN([C@@H](C)CO)C(=O)Cc2cc(NC(=O)CCCN(C)C)ccc2O[C@@H]1CN(C)S(=O)(=O)c1ccc(Cl)cc1	–	·	–	–	·
COc1cccc(CNC(=O)CCCn2c(=S)[nH]c3cc4c(cc3c2=O)OCO4)c1	–	32	–	–	–
C[C@@H]1CN([C@H](C)CO)C(=O)c2cccc(NS(=O)(=O)c3ccc(Cl)cc3)c2O[C@H]1CN(C)CC1CCCCC1	–	·	–	–	·
CC(C)(C)c1ccc(C(=O)Cn2nc(C(=O)O)c3ccccc3c2=O)cc1	–	29.2	–	–	–
CS(=O)(=O)c1ccc(NC(=O)C2CC(=O)N(c3ccc4c(c3)OCCO4)C2)cc1 (configuration not stated)	–	–	–	–	·
CCOc1ccccc1C(=O)NCC(=O)OCC(=O)c1ccc2c(c1)OCCO2	·	17.9	·	·	–
O=C(CNc1cccc2ccccc12)N/N=C/c1ccc(OC(=O)/C=C/c2ccco2)cc1	–	–	–	–	·
COc1ccc(NC(=O)Cn2ncn3nc(-c4ccc(OC)cc4)cc3c2=O)cc1	–	63	–	–	–
O=C(NCCC1=CCCCC1)c1cc(S(=O)(=O)N2CCOCC2)c(Cl)cc1Cl	–	19	–	–	–
COC(=O)c1ccc(NC(=O)c2sc3nc(-c4ccccc4)cn3c2C)cc1	·	26	·	·	–
O=C(Nc1nccs1)c1ccc(-c2cccc([N+](=O)[O-])c2)o1	–	26	–	–	–
Cc1cc(C)cc(OC(=O)CCN2C(=O)c3ccccc3C2=O)c1	–	–	–	·	·
COc1ccc(NC(=O)N(C)C[C@@H]2Oc3ncc(C#CC(C)C)cc3C(=O)N([C@@H](C)CO)C[C@@H]2C)cc1	–	·	–	–	·
C[C@@H]1CN([C@@H](C)CO)C(=O)c2cc(NC(=O)Cc3cn(C)c4ccccc34)ccc2O[C@@H]1CN(C)C(=O)Nc1cccc2ccccc12	–	·	–	–	·
CCOc1ccc(C(=O)NCc2ccncc2)cc1	·	–	·	·	·
CCc1cccc(OCC2Cn3c(nc4c3c(=O)[nH]c(=O)n4C)O2)c1 (configuration not stated)	–	20	–	–	–
CCCCN(CC)CCCNC(=S)Nc1ccc2nc(N3CCN(C)CC3)cc(C)c2c1	–	–	–	–	·
CC(=O)Nc1cccc(NC(=O)Nc2cccc(Cl)c2C)c1	–	22.1	–	–	–
O=C(C[C@@H]1C/C=C\C[C@@H](Cc2ccc(F)cc2)C(=O)OC[C@@H](Cc2ccccc2)NC1=O)N[C@H](CO)Cc1ccccc1	–	32	–	–	–
COc1ccc(S(=O)(=O)N(C)C[C@H]2Oc3ccc(NC(=O)CCCCCC(=O)Nc4ccccc4N)cc3CC(=O)N([C@H](C)CO)C[C@H]2C)cc1	–	·	–	–	·
C[C@H]1CN([C@@H](C)CO)S(=O)(=O)c2ccc(-c3cccc(C#N)c3)cc2O[C@H]1CN(C)C(=O)c1ccncc1	–	·	–	–	·
C[C@H]1CN([C@@H](C)CO)C(=O)Cc2cc(NC(=O)CCN3CCOCC3)ccc2O[C@H]1CN(C)Cc1ccccc1	–	·	–	–	·
Cc1ccc(-c2nnn(CC(=O)NC3CCCc4ccccc43)n2)cc1 (configuration not stated)	·	25	·	·	–
CCCCOc1ccc(C(=O)Nc2ccc3c(c2)C(=O)NC3=O)cc1	–	–	–	–	·
SMILES	FGF22 binding	dFosB act-1	S100A4 inh HTS	CFTR F508del cor	dFosB act-2
CCN1CCN(c2cc(N3CCc4ccccc4C3)c(F)cc2[N+](=O)[O-])CC1	·	18.6	·	·	–
O=C(Nc1cc(Cl)ccc1-n1cncn1)c1ccc(Br)o1	13.1	36.1	–	–	–
O=C(/C=C/c1cccs1)Nc1nccs1	–	–	–	–	·
COc1cccc(S(=O)(=O)N[C@H]2C=C[C@H](CC(=O)NCc3ccc(F)cc3)O[C@@H]2CO)c1	–	·	–	–	·
COc1ccccc1-c1cn(CC[C@@H]2CC[C@@H](NC(=O)C3CC3)[C@@H](CO)O2)nn1	–	·	–	–	·
COc1cccc(C(=O)Nc2nnc(SCC(=O)NC3CC3)s2)c1	–	52.6	–	–	–
O=C1CN(S(=O)(=O)c2ccccc2)C[C@H]2[C@@H](c3ccc(C#CCc4ccccc4)cc3)[C@@H](CO)N12	·	·	–	–	·
CCN(CC)CCNC(=S)Nc1ccc2nc(N3CCN(C)CC3)cc(C)c2c1	–	23.9	–	–	–
O=C(NC(NC(=S)Nc1c(Cl)cccc1Cl)C(Cl)(Cl)Cl)OCc1ccccc1 (configuration not stated)	–	16	–	–	–
Cc1nnc(SCC(=O)N(CC(C)C)c2c(N)n(CC(C)C)c(=O)[nH]c2=O)n1-c1ccccc1	–	–	–	–	·
CC(CCc1ccco1)NC(=O)CCc1nnc2ccc(NCc3ccccc3Cl)nn12 (configuration not stated)	–	22	–	–	–
C[C@@H]1CN([C@H](C)CO)S(=O)(=O)c2ccc(/C=C/c3ccccc3)cc2O[C@H]1CN(C)Cc1cccnc1	–	·	–	–	·
O=C(NCC(=O)N(c1ccc2c(c1)OCO2)C(C(=O)NC1CCCC1)c1cccs1)c1ccco1 (configuration not stated)	·	50	·	·	–
O=C1c2cccc3cccc(c23)C(=O)N1CC1CCN(CC(O)COc2ccc3ccccc3c2)CC1 (configuration not stated)	–	–	–	–	·
COCC(=O)N1CC2(C1)[C@@H](c1ccc(-c3ccccc3)cc1)[C@@H](CO)N2C(=O)COC	–	·	–	–	·
CCOc1cc(/C=N/O)cc(Br)c1OCc1ccc(Cl)cc1	·	32	·	·	–
C[C@H](CO)N1C[C@H](C)[C@H](CN(C)C(=O)Nc2cccc3ccccc23)Oc2ccc(NS(=O)(=O)c3ccc(Cl)cc3)cc2C1=O	–	·	–	–	·
COc1ccccc1CNC(=O)COC(=O)c1cc2ccccc2o1	–	31	–	–	–
O=C(CSc1nc2[nH]ncc2c(=O)[nH]1)Nc1ccc(OC(F)(F)F)cc1	13.9	19.1	–	–	–
CN(C)CCCN(C(=O)c1ccco1)c1nc2ccc(Br)cc2s1	–	–	–	–	·
CN(C)CCN(C(=O)CN1C(=O)c2ccccc2C1=O)c1nc2cc3c(cc2s1)OCO3	–	38	–	–	–
O=C(Cc1cccc2ccccc12)NNC(=O)Nc1cccc(Cl)c1	·	31	·	·	–
O=C(Nc1ccc(CN2CCOCC2)cc1)c1ccc(-c2cc(Cl)ccc2Cl)o1	·	26	·	·	–
CCOC(=O)C1(Cc2ccc(Cl)cc2)CCN(C(=O)c2sc(C)nc2C)CC1	–	–	–	–	·

High-throughput results (PubChem BioAssay)
